Screens as filed in PubChem BioAssay.
An excerpt weighted towards active compounds, which were near 2.1% of everything screened.
CXCR6 inh: inhibitors of human CXCR6 receptor. O00574. CHO-K1 PathHunter CXCR6 beta-arrestin, luminescence. inhibition, % at 20 µM. 360,000 compounds, 0.36% hits; in the data active = inhibition above about 34%, passing the limit was not always enough;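 also: antagonist mode with CXCL16 agonist at 10 nM final; 0% = 10 nM CXCL16 with DMSO and 100% = unstimulated wells without agonist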
HTR2A ag: activates the mouse 5-HT2A serotonin receptor; activation, % at 7.6 µM; 360,000 compounds, 0.66% hits; CHO-K1 mHTR2A beta-arrestin complementation, luminescence; percent of 30 µM serotonin response; P35363;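 active = activation above a run cutoff, the mean activation of all tested compounds plus 3 SD, cut at about 14% in these data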;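 also: 0% = plate median of compound wells and 100% = 30 µM serotonin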
CCR6 antag: CCR6 (human) receptor antagonism; AID 493098; 340,000 compounds, 0.49% hits; CHO-K1 CCR6 PathHunter beta-arrestin, luminescence, CCL20-stimulated; P51684; inhibition, % at 20 µM;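 active = compounds whose inhibition of the agonist-driven luminescence signal at 20 µM reaches about 50%, limit read from the data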;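 also: cells stimulated with CCL20 at 14 nM final; plate controls were DMSO with CCL20 for no effect and DMSO without agonist for full effect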
APJ antag: blocks the human apelin receptor APJ; P35414; CHO-K1 APJ beta-arrestin complementation, luminescence; inhibition, % at 20 µM; 330,000 compounds, 0.32% hits; AID 2521;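 active = inhibition above about 40% at 20 µM, limit read from the data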;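 also: cells challenged with 10 nM apelin-13 agonist together with compound; plate controls were apelin-13 plus DMSO wells for no effect and DMSO wells lacking apelin-13 for full effect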
Target sequence (P35414 whole entry, looked up): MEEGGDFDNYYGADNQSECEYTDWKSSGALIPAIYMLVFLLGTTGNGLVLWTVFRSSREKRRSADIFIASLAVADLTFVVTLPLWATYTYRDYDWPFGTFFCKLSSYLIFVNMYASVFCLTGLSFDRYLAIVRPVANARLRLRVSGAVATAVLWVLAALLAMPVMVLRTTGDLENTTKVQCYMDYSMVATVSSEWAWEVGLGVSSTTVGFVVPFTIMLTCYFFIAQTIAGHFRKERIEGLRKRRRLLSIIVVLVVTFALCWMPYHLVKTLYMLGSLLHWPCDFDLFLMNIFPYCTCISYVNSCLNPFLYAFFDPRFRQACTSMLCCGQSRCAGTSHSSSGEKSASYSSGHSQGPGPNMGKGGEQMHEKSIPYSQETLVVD
EBI2 block: antagonists of human EBI2 receptor. P32249. EBI2 beta-arrestin recruitment, luminescence, 7a,25-OHC stimulated. inhibition, % at 5 µM. 360,000 compounds, 0.81% hits. AID 651636; in the data active = inhibition above about 38%;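 also: enzyme fragment complementation signal reports receptor beta-arrestin coupling in cells; 0% = agonist plus DMSO wells and 100% = wells without agonist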
APJ ag: activates the human apelin receptor APJ. P35414. CHO-K1 APJ PathHunter beta-arrestin, luminescence; 0% DMSO wells, 100% apelin. activation, % at 20 µM. 330,000 compounds, 0.11% hits. AID 2520;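 active = activation more than six SD over the plate average, tested at 20 µM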;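 also: 0% = DMSO alone and 100% = apelin-13 at 10 nM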
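system = engineered CHO-K1 APJ arrestin reporter cells | input = 1000 cells per well | timing = overnight seeding, 90 min compound at 25 °C, 1 h detection | measured by = enzyme-fragment complementation luminescence | read-out = beta-arrestin recruitment to APJ as agonist activity, luminescent signal | control set = negative DMSO alone, positive Apelin-13 at 10 nM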
EBI2 conf: confirmation of human EBI2 receptor antagonists. shares compounds with EBI2 block. EBI2 beta-arrestin luminescence, 7a,25-OHC antagonism. inhibition, % at 5 µM. 2,400 compounds, 29% hits. AID 651997;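 active = inhibition of at least 50%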
EBI2 ag: activates EBI2, counter-screen for EBI2 antagonists; 2,400 tested, under 10 active; activation, % at 5 µM; AID 652000; EBI2-expressing cells, agonist mode, luminescence, 60 min; 0% vehicle, 100% 7α,25-dihydroxycholesterol control; shares compounds with EBI2 block;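 active = activation of at least 50%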
bGal counter: counter-screen for EBI2 antagonists: E. coli beta-galactosidase inhibition | inhibition, % at 5 µM | 2,400 compounds, 1% hits | purified beta-galactosidase, luminescent Galacton Star, 15 min | AID 652176 | shares compounds with EBI2 block;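 active = replicate-average signal at least 3 plate SD below neutral wells, shown as high inhibition, flagging enzyme-inhibiting false positives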;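 also: 0% = DMSO wells with enzyme and 100% = wells lacking enzyme; higher means stronger loss of beta-gal luminescence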
Numbers without * were called inactive.

COc1cc(NC(=NS(=O)(=O)c2ccccc2)c2ccccc2)ncn1 was read as CXCR6 inh -2.3, HTR2A ag -1.5, CCR6 antag -2.9 and EBI2 block -3.7.
Screening COc1ccc(N(CC(=O)Nc2cc(C)ccc2OC)S(=O)(=O)c2c(C)noc2C)cc1 returned CXCR6 inh 4.7, HTR2A ag -0.2, CCR6 antag 15.2, APJ antag 14.8, EBI2 block 42.5*, APJ ag -2.9, EBI2 conf 32.5, EBI2 ag -1.3 and bGal counter -19.9.
For C=CCN1CC2(c3ccccc3)CN(CC=C)CC(c3ccccc3)(C1)C2=O the results were CXCR6 inh 0.1, HTR2A ag -0.9, CCR6 antag 6.5, APJ antag 7.6, EBI2 block 0.8 and APJ ag -1.5.
For NS(=O)(=O)c1cccc(NC(=O)COC(=O)COc2ccc3ccccc3c2)c1 the results were CXCR6 inh -1.3, HTR2A ag 0.7, CCR6 antag -6.2, APJ antag -6.1, EBI2 block 5.3 and APJ ag -2.5.
For COc1ccccc1C(=O)NCCC(=O)NNC(=O)C1COc2ccccc2O1 (stereo unspecified) the results were CXCR6 inh -6.3, HTR2A ag -5.0, CCR6 antag 3.4, APJ antag 22.0, EBI2 block -3.5 and APJ ag 9.6.
CCOC(=O)c1ccc(NC(=O)N2CCN(C(=O)C3CCCO3)CC2)cc1 (stereo unspecified) was read as CXCR6 inh -3.6, HTR2A ag -3.6, CCR6 antag 10.3, APJ antag -4.9, EBI2 block -18.6 and APJ ag -1.3.
For COc1ccc(OCC(=O)N2CCN(C(=O)c3ccc([N+](=O)[O-])cc3)CC2)cc1 the results were CXCR6 inh -7.2, HTR2A ag -1.1, CCR6 antag -7.1, APJ antag 6.1, EBI2 block 88.4*, APJ ag -0.1, EBI2 conf 59.6*, EBI2 ag 0.8 and bGal counter 9.3.
Screening Cn1ccc2cc(-c3csc(N4CCC(C(N)=O)CC4)n3)ccc21 returned CXCR6 inh -7.8, HTR2A ag -0.9, CCR6 antag 8.1, APJ antag 3.5, EBI2 block -0.4 and APJ ag -3.3.
O=C(c1ccc(F)cc1)C1CCN(C(=O)c2ccc(Cl)cc2)CC1 was read as CXCR6 inh -6.7, HTR2A ag -2.4, CCR6 antag 19.3, EBI2 block 82.6*, EBI2 conf 53.7*, EBI2 ag -0.2 and bGal counter -12.5.
Screening COc1ccc2c(C)c(C(=O)N3CCN(Cc4ccccc4)CC3)oc2c1 returned CXCR6 inh -3.4, HTR2A ag -4.9, CCR6 antag 18.6, APJ antag -3.4, EBI2 block 44.9*, APJ ag -1.1, EBI2 conf 15.0, EBI2 ag 0.3 and bGal counter 7.3.
`COc1ccc(C(=O)N2CCN(c3ccc(C)cc3C)CC2)cc1OC` gave CXCR6 inh 0.6, HTR2A ag -3.6, CCR6 antag 8.0, APJ antag -57.7, EBI2 block 78.2*, APJ ag -3.1, EBI2 conf 53.2*, EBI2 ag 0.8 and bGal counter 8.9.
CC(=O)c1ccc(Nc2nc(-c3sc(C)nc3C)cs2)cc1 was read as CXCR6 inh -7.1, HTR2A ag -3.0, EBI2 block 51.3*, EBI2 conf 38.4, EBI2 ag 1.0 and bGal counter 11.1.
`COc1ccc(OC)c(S(=O)(=O)N2CCN(CC(O)COc3ccc(C#N)cc3)CC2)c1` (stereo unspecified) gave CXCR6 inh -9.6, HTR2A ag -4.2, CCR6 antag -11.3, APJ antag 7.4, EBI2 block 45.2*, APJ ag -0.4, EBI2 conf 5.6, EBI2 ag 0.4 and bGal counter 11.0.
For COc1ccc(NC(=S)N2CCC(c3ccc(C)cc3)C2)cc1 (stereo unspecified) the results were CXCR6 inh 2.1, HTR2A ag -1.9, CCR6 antag 11.6, APJ antag 10.7, EBI2 block 46.1*, APJ ag -4.1, EBI2 conf 33.0, EBI2 ag 0.9 and bGal counter 3.7.
`O=C(/C=C/c1ccccc1)N1CCN(S(=O)(=O)c2ccc(F)cc2)CC1` gave CXCR6 inh 4.4, HTR2A ag 5.4, CCR6 antag 6.3, APJ antag 4.7, EBI2 block 78.7*, APJ ag -0.9, EBI2 conf 68.3*, EBI2 ag 0.0 and bGal counter 6.3.
`COc1ccc(C(=O)Nc2ccnn2C2CCN(CCC(C)c3ccc(C)o3)CC2)cc1` (stereo unspecified) gave CXCR6 inh 10.1, HTR2A ag -9.1, CCR6 antag -2.2, APJ antag 17.6, EBI2 block 7.1 and APJ ag 3.9.
N#Cc1nc(COc2ccc(F)cc2)oc1N1CCN(Cc2ccccc2)CC1 was read as CXCR6 inh 5.6, HTR2A ag 2.6, CCR6 antag 13.5, APJ antag 4.7, EBI2 block 35.2 and APJ ag -5.4.
`O=C(/C=C/c1ccc(Cl)cc1)NCCc1ccccc1` gave CXCR6 inh -8.7, HTR2A ag -5.1, CCR6 antag 3.2, APJ antag 10.2, EBI2 block 54.3*, APJ ag -4.8, EBI2 conf 24.7, EBI2 ag -1.2 and bGal counter -8.9.
Screening CCC(=O)c1ccc(OCC(O)CN2CCN(C(c3ccccc3)c3ccccc3)CC2)cc1 (stereo unspecified) returned CXCR6 inh 10.6, HTR2A ag -6.1, CCR6 antag 0.3, APJ antag 15.9, EBI2 block 74.8*, APJ ag -1.6, EBI2 conf 46.3, EBI2 ag 3.2 and bGal counter 3.2.
For COc1ccc(-c2nnn(CC(=O)NC(=O)NC3CCCCC3)n2)cc1OC the results were CXCR6 inh -3.7, HTR2A ag -6.6, CCR6 antag 13.7, APJ antag 3.6, EBI2 block 3.0 and APJ ag -3.3.
